Assay outcomes deposited in PubChem by Johns Hopkins Ion Channel Center.
Sampled rows, rich in hits. Any-hit rate of the full collection: about 3.1%.
KCNK9 block: human KCNK9 channel inhibition; Q9NPC2; HEK293 KCNK9, FluxOR thallium flux fluorescence; hits give low values; B-score at 10 µM; 1.2% of 310,000 active; AID 488922;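 active = ratio B-score over 3 SD below the library mean, with starting fluorescence within 5 SD of its mean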;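 note: negative B-score means less thallium flux so channel inhibition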
KCNK3 block: human KCNK3 channel inhibition, primary screen | 0.84% of 340,000 active | CHO-KCNK3 thallium flux, FluxOR fluorescence; hits give low values | AID 602410 | B-score at 10 µM | O14649;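 active = B-score under library mean minus 4 SD, starting fluorescence ratio at most library mean plus 5 SD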;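 note: more negative B-score means stronger inhibition of thallium flux through KCNK3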
KCNQ1 pot: potentiators or activators of human KCNQ1 potassium channel; B-score at 10 µM; CHO-K1 KCNQ1, thallium flux FluxOR fluorescence; hits give high values; 0.35% of 310,000 active; P51787;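 active = fluorescence ratio B-score, a plate-corrected score, at least three library SD, with initial intensity B-score within 5 SD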
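System: Stable KCNQ1 CHO-K1 line | Incubation: 90 min dye loading and 20 min compound exposure, both at room temperature | Measure: Ratio B score | Medium: Assay buffer for compound exposure, DMSO matched across wells | Compound dosing: Single-concentration screen | Probe or stimulus: K+/Tl+ depolarizing stimulus | Measured by: Kinetic FluxOR fluorescence, 10 s baseline plus 110 s post-stimulus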
KCNQ1 inh: blocks the human KCNQ1 potassium channel; P51787; CHO-K1 KCNQ1, FluxOR thallium flux fluorescence; hits give high values; B-score at 10 µM; 1.3% of 310,000 active; AID 2642;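 active = compounds whose thallium flux B-score, printed positive for inhibition, exceeds three library SD while starting fluorescence stays within three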;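 note: channel opened by potassium depolarization with thallium stimulus after 20 min compound exposure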
hERG rescue: compounds protecting human hERG from proarrhythmic drug block. 0.51% of 310,000 active. AID 1511. CHO-hERG, FluxOR thallium flux, dofetilide IC70 present. Q12809. activation (rescue from dofetilide block), less the hit threshold, % at 10 µM;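 active = activation above the mean of controls blocked by dofetilide plus 5 SD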;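 note: thallium influx through hERG after potassium depolarization seen as dye fluorescence rise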
KCNK9 inh conf: confirmation of human KCNK9 potassium channel inhibitors | shares compounds with KCNK9 block | HEK293 KCNK9 cells, FluxOR thallium flux fluorescence | inhibition, % at 10 µM | 43% of 4,900 active | AID 492992;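 active = thallium signal inhibited by more than 5 SD of the compound-free buffer control wells, on both duplicate plates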
Kir2-1 spec: selectivity of KCNK9 modulators against mouse Kir2.1; shares compounds with KCNK9 block; Kir2.1 cells, FluxOR thallium flux fluorescence; inhibition, % at 10 µM; 4% of 4,900 active; AID 492993;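 active = thallium signal drop more than 5 SD beyond the mean of the no-compound control wells, seen in both duplicate plates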;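 note: signal is fluorescence rise after thallium addition divided by baseline fluorescence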
Target sequence (P35561 whole entry, looked up): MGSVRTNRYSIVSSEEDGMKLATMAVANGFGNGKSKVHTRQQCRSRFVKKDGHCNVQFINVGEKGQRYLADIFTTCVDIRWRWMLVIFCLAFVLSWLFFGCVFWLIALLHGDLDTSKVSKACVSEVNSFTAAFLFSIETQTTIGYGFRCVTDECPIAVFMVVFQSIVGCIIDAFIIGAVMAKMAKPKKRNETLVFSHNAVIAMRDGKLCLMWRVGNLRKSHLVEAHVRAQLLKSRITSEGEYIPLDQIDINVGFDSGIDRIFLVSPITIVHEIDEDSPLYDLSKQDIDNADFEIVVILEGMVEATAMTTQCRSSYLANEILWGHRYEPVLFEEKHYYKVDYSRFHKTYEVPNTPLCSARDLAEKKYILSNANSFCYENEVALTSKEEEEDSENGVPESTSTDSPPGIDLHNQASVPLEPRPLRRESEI
KCNK9 uninduced: second counter-screen for KCNK9 modulators: effect in non-induced cells; shares compounds with KCNK9 block; non-induced KCNK9-HEK293, FluxOR thallium flux; 40% of 4,900 active; AID 492997; inhibition, % at 10 µM;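 active = thallium signal drop beyond 5 SD of the untreated control mean, on both duplicate plates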
Each line names hits and unclear results; the compound was inactive in the other large screens (follow-up assays come after a bar, where shown).

COc1ccccc1N1CCN(C(=O)c2ccc3c(c2)NC(=O)C(CSCc2ccccc2C)N3)CC1 (centres undefined)	none (no result: KCNK3 block)
Cc1ccc(CSCCNC(=O)CSCc2ccc([N+](=O)[O-])cc2)cc1	none | KCNK9 inh conf inactive | Kir2-1 spec inactive | KCNK9 uninduced inactive
Clc1ccc(Cn2c(-c3cccnc3Cl)nc3ccccc32)cc1	none
Brc1ccc(N/N=C(/N=Nc2nn[nH]n2)c2ccccc2)cc1	KCNQ1 inh 12 | KCNK9 inh conf inactive | Kir2-1 spec inactive | KCNK9 uninduced inactive
CCCCC(=O)Nc1ccccc1C(=O)OCC(=O)c1ccc2c(c1)OCCO2	KCNK9 block -19 | KCNK9 inh conf 78% | Kir2-1 spec inactive | KCNK9 uninduced 43%
Fc1ccc(N2N=C(c3cccs3)CC2c2ccccc2)cc1 (centres undefined)	KCNK9 block -11 | KCNK9 inh conf 50% | Kir2-1 spec inactive | KCNK9 uninduced 45%
CC1Sc2ccccc2N(CC(=O)N(C(C)C)C(C)C)C1=O (centres undefined)	none
CN(C)c1ccc2c(c1)Sc1cc(N(C)C)ccc1N2C(=O)c1ccccc1	KCNQ1 inh 6 | KCNK9 inh conf inactive | Kir2-1 spec inactive | KCNK9 uninduced inactive
CC(=O)Oc1ccc(C(=O)Nc2ccc(S(=O)(=O)N3CCOCC3)cc2)cc1	none
O=C1c2ccccc2C(Nc2ccc(S(=O)(=O)N3CCOCC3)cc2)N1Cc1ccco1 (centres undefined)	none
CCCn1c(=O)c(C(=O)NCc2cccnc2)c(O)c2ccccc21	none
CC(C)c1ccc(OC(=O)c2cccc(S(=O)(=O)N3CCN(C)CC3)c2)cc1	none | KCNK9 inh conf inactive | Kir2-1 spec inactive | KCNK9 uninduced inactive
NC(=O)C1CCN(c2nc(-c3ccc4ccccc4c3)cs2)CC1	none (no result: KCNK9 block, KCNQ1 pot, KCNQ1 inh, hERG rescue)
COC(=O)c1ccccc1NC(=O)CCC(=O)N1CC(C)Oc2ccc(C)cc21 (centres undefined)	none | KCNK9 inh conf inactive | Kir2-1 spec inactive | KCNK9 uninduced inactive
CN(CC(=O)Nc1ccc(F)cc1)C(=O)COC(=O)CNC(=O)c1sc2ccccc2c1Cl	none
Oc1ccc(-c2nnc(-c3ccccc3)c(-c3ccccc3)n2)cc1	none (no result: KCNK3 block)
CCCCN(CC)C(=O)c1cc2cc3ccc(Cl)cc3nc2o1	KCNK9 block -8.5 | KCNK9 inh conf 44% | Kir2-1 spec inactive | KCNK9 uninduced inactive
CC[C@@H]1[C@H]2CCCC(=O)N3CC[C@@H](C[C@@H]1Nc1ccccc1)[C@@H]23	none
c1ccc2cc(C3CCCCC3)ncc2c1	none (no result: KCNK9 block, KCNQ1 pot, KCNQ1 inh, hERG rescue)
Cc1nn(-c2cc(C(F)(F)F)ccc2Cl)c2nc(C(Cl)(Cl)Cl)[nH]c(=O)c12	none | KCNK9 inh conf inactive | Kir2-1 spec inactive | KCNK9 uninduced inactive
CCC(C)/C(C)=N/NC(=O)CSc1nc2ccccc2[nH]1 (centres undefined)	none
COc1ccccc1Cn1c(=S)[nH]c2ccc(F)cc2c1=O	none
O=C(COc1ccc2c(c1)CCC2)N1CCN(c2cccc(C(F)(F)F)c2)CC1	none | KCNK9 inh conf inactive | Kir2-1 spec inactive | KCNK9 uninduced inactive
CS(=O)(=O)N1CCN(c2ccccc2NC(=O)c2cc3ccccc3o2)CC1	none
COc1cc(OC)cc(C(=O)NCC(=O)OCC(=O)c2cc(C)n(Cc3ccco3)c2C)c1	none
CN(c1ccccc1)S(=O)(=O)c1cccc(NC(=O)CSc2ncc(C(F)(F)F)cc2Cl)c1	KCNK9 block -8.9, KCNQ1 inh 7 | KCNK9 inh conf 42% | Kir2-1 spec inactive | KCNK9 uninduced 30%
CCOC(=O)N1CCC(N2CCN(c3cc(C)ccc3C)CC2)CC1	none
O=C(c1ccnc(Cl)c1)N1CCCC(N2CCN(c3ccccc3F)CC2)C1 (centres undefined)	none
Cc1ccc(CSCC(=O)NCCc2ccccc2)cc1	none | KCNK9 inh conf inactive | Kir2-1 spec inactive | KCNK9 uninduced inactive
CCCCN(c1ccccc1)S(=O)(=O)c1cccc2cccnc12	none
COCCN1C(=O)/C(=C/c2ccc(Oc3ccc([N+](=O)[O-])cn3)c(OC)c2)SC1=Nc1ccccc1	none | KCNK9 inh conf inactive | Kir2-1 spec inactive | KCNK9 uninduced inactive
O=C(OC(c1ccccc1)c1nccc2ccccc12)c1cccc([N+](=O)[O-])c1 (centres undefined)	KCNK9 block -13, KCNQ1 inh 7 | KCNK9 inh conf 40.0% | Kir2-1 spec inactive | KCNK9 uninduced 47.5%
CC1Oc2cc3oc4c(O)c(O)ccc4c(=O)c3c(O)c2C1(C)C (centres undefined)	KCNQ1 inh 10 | KCNK9 inh conf inactive | Kir2-1 spec inactive | KCNK9 uninduced inactive
COc1ccc(Cc2nnc(NC(=O)c3ccccc3Cl)s2)cc1OC	none
C/C(=N\NC(=S)NCCc1ccccc1)c1ccc(Cl)cc1	none | KCNK9 inh conf inactive | Kir2-1 spec inactive | KCNK9 uninduced inactive
O=S(=O)(Cc1ccccc1)Nc1ccc(S(=O)(=O)NCC2CCCO2)cc1 (centres undefined)	none
COc1ccccc1C(=O)N1c2ccccc2Sc2ccccc21	KCNK9 block -13.6 | KCNK9 inh conf 54.0% | Kir2-1 spec inactive | KCNK9 uninduced 42.0%
C/C(=N\NC(=O)c1nn(C)c(C)c1Br)c1ccc(NC(=O)c2ccccc2F)cc1	KCNK9 block -11.6 | KCNK9 inh conf 63.5% | Kir2-1 spec inactive | KCNK9 uninduced 26.0%
COc1ccc(C(=O)OC2CCN(c3ncc(C(F)(F)F)cc3Cl)CC2)cc1	none | KCNK9 inh conf inactive | Kir2-1 spec inactive | KCNK9 uninduced inactive
O=C(COc1ccc2c(c1)CCC2)N1CCN(c2ccccc2F)CC1	none | KCNK9 inh conf inactive | Kir2-1 spec inactive | KCNK9 uninduced inactive
CC(C)C(=O)N1CCN(c2ccc([N+](=O)[O-])c(NC(C)c3ccccc3)c2)CC1 (centres undefined)	none
O=C(Oc1ccc2ccccc2c1Cl)N1CCCCCC1	KCNK9 block -13 | KCNK9 inh conf 37% | Kir2-1 spec inactive | KCNK9 uninduced 28%
O=c1c(O)c(-c2ccccc2)oc2ccccc12	none (no result: KCNK9 block, KCNQ1 pot, KCNQ1 inh, hERG rescue)
Cc1ccc(-c2nn(-c3ccccc3)cc2/C=N/NC(=O)c2ccc(Br)o2)cc1	none (no result: KCNK9 block, KCNQ1 pot, KCNQ1 inh, hERG rescue)
Cc1noc(C)c1CSCC(=O)Nc1cc(C(F)(F)F)ccc1N1CCCCC1	none
COc1cc(C)ccc1OCCOCCOc1cc(C)c(C)cc1Br	none | KCNK9 inh conf inactive | Kir2-1 spec inactive | KCNK9 uninduced inactive
Cc1nn(-c2ccccc2)c2c1c(C)c(CCC(=O)N1CCOCC1)c(=O)n2C	none | KCNK9 inh conf inactive | Kir2-1 spec inactive | KCNK9 uninduced inactive
O=C(CSc1nc(=O)n2ccccc2n1)N1CCCCCC1	none
COCC(C)n1c(SCC(=O)NC(=O)NCc2ccccc2)nc2ccccc2c1=O (centres undefined)	none (no result: KCNK9 block, KCNQ1 pot, KCNQ1 inh, hERG rescue)
